Measurements of several laboratories.
Each line is one published result; the experiments were not run side by side.
Observed: cell growth or viability

O=C1c2ccccc2-c2c3c(cc4ccnc1c24)OCO3  IC50 (T47D; MTT; 75 h): 15900 nM
O=[N+]([O-])c1ccc(NCCCCCCN=C=S)c2nonc12  IC50 (T47D; MTT; 24 h): 1200 nM
N.N.[Cl][Pt][Cl]  inhibition (JVM-3; ATP luminescence; 10 µM, 72 h): 100%
C[S+]([O-])CCCCN=C=S (stereo not shown)  IC50 (T47D; MTT; 24 h): 30400 nM
CC(=O)c1c(C)c2cnc(Nc3ccc(C4CCN(CCS(C)(=O)=O)CC4)cn3)nc2n(C2CCCC2)c1=O  IC50 (T47D; ATP luminescence; 72 h): 177 nM
Cc1cc(=O)oc2cc(OCCCC[Se]C#N)ccc12  GI50 (MIA PaCa-2; SRB): 2600 nM
Cc1ncsc1-c1ccc([C@H](C)NC(=O)[C@@H]2C[C@@H](O)CN2C(=O)[C@@H](c2cc(N3CCC(CN4CCC(OC5CC(Oc6cc(N7C8CCC7CN(c7cc(-c9ccccc9O)nnc7N)C8)ccn6)C5)CC4)CC3)no2)C(C)C)cc1 (stereo partly shown)  IC50 (LNCaP; ATP luminescence; 7 days): 3.2 nM
N#C[Se]Cc1cc(=O)oc2cc(O)ccc12  GI50 (T47D; SRB): 35000 nM
CC[C@@]1(O)C(=O)OCc2c1cc1n(c2=O)Cc2cc3ccccc3nc2-1  IC50 (MIA PaCa-2; SRB; 48 h): 151 nM
COC(=O)c1cc(C(C)=NNc2nc(-c3ccc(S(=O)(=O)F)cc3)cs2)ccc1O  IC50 (T47D; MTT; 96 h): 26300 nM
